pKi: −log10 of the molar value. Calls of active or inactive are those of the source. The calls are words filed in the database; no cut-off is given here.
Key:
Mus musculus [1] = assay: In vivo inhibition of locomotor activity in mice following i.p. administration.; format: functional; conditions: ip
In short: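 Mice dosed ip, then immediately tested for 1 h in darkened cylindrical photobeam chambers. Activity expressed as percent inhibition versus vehicle-treated mice. ED50 with 95% confidence range from three to six doses, 6–18 animals per dose.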

Rattus norvegicus [2] = species: Rattus norvegicus; assay: Inhibition of spontaneous locomotor activity after peroral injection into rat; format: functional
In short: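 Rats dosed orally before a 30 min test in darkened cylindrical photobeam chambers. Percent inhibition of activity relative to vehicle-treated rats; ED50 with 95% confidence range from three to six doses, 6–18 animals per dose.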

Rattus norvegicus [3] = assay: Percent reversal of DOPA levels in the striatum of gamma-butyrolactone-treated rats at 10 mg/kg by intraperitoneal route; format: functional
In short: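 Male Long Evans rats received 10 mg/kg ip 1 h before sacrifice, with GBL (750 mg/kg ip) and NSD 1015 (100 mg/kg ip) 30 min before sacrifice. Striatal DOPA was quantified by HPLC-electrochemical detection and expressed as percent reversal between GBL + NSD 1015 (0%) and vehicle + NSD 1015 (100%) controls; n = 4-5 rats.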

D(2) dopamine receptor [4] = target: T1, D(2) dopamine receptor (Rattus norvegicus, UniProt P61169); assay: In vitro binding affinity for dopamine receptor D2 on rat striatal membranes by [3H]spiperone displacement.; set-up: species or system Striatum, Membrane
In short: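 Displacement of [3H]spiperone (0.2 nM final) from rat striatal membranes; nonspecific binding defined with 1 μM (+)-butaclamol. IC50 determined, reported as Ki.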

Rattus norvegicus [5] = species: Rattus norvegicus; assay: Inhibition of spontaneous locomotor activity after peroral injection into rat; Stimulation of locomotory activity; format: functional, organism-based
D(2) dopamine receptor [6] = target: T1, D(2) dopamine receptor; assay: Binding affinity was determined in vitro on rat striatum using [3H]N-propylnorapomorphine against Dopamine receptor D2; format: tissue-based
In short: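 Rat striatal membranes; [3H]-NPA agonist radioligand at 0.35 nM final, labelling high-affinity state D2 sites; nonspecific binding defined with 2 μM (+)-butaclamol. IC50 determined by displacement, reported as Ki (nM).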

D(4) dopamine receptor = target: T2, D(4) dopamine receptor (Homo sapiens, UniProt P21917); assay: In vitro binding affinity towards human recombinant Dopamine receptor D4 expressed in CHO-K1 cells was determined using [3H]spiperone as radioligand; format: cell-based
T2 sequence (P21917 whole entry): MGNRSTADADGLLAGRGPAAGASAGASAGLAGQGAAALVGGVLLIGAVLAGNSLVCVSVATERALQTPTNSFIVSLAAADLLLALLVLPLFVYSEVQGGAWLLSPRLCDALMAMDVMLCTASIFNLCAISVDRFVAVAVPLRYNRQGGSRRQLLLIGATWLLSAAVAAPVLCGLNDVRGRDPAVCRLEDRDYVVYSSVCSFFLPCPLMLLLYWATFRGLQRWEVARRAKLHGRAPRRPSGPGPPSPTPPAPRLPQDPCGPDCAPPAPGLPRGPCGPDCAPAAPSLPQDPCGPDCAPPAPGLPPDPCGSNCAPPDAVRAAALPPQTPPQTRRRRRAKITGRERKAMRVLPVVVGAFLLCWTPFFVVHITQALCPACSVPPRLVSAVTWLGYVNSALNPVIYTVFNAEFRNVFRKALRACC
In short: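 CHO K1 cells stably transfected with human recombinant DA D4.2 receptor subtype; membranes incubated with [3H]spiperone (0.2 nM final); Ki values determined.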

D(3) dopamine receptor = D(3) dopamine receptor (Homo sapiens, UniProt P35462); assay: In vitro binding affinity towards human recombinant Dopamine receptor D3 receptor expressed in CHO-K1 cells was determined using [3H]spiperone as radioligand
Mus musculus [7] = assay: Inhibition of apomorphine-induced climbing in mice after intraperitoneal injection; format: functional; conditions: ip
In short: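 Mice received apomorphine 1 mg/kg sc and returned to cages. Test compound or vehicle given ip 5 min later, and climbing scored 10 min after that; ED50 in mg/kg ip.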

Rattus norvegicus [8] = assay: Decrease in dopamine neuronal firing rate in rats after intraperitoneal injection of 2.5 mg/kg; format: functional; set-up: scale not given: the % may be the effect or the level left
Rattus norvegicus [9] = assay: Decrease of rat striatal dopamine overflow after intraperitoneal injection of 10 mg/kg measured via in vivo microdialysis; format: functional; set-up: scale not given: the % may be the effect or the level left
In short: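 Adult male Sprague-Dawley rats (200-250 g) under urethane in a stereotaxic frame, with a 4 mm probe in striatum perfused with artificial CSF at 2 μL/min. Dialysate collected every 20 min and assayed for catecholamines by HPLC-electrochemical detection, after 10 mg/kg ip; n = 4.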

Rattus norvegicus [10] = species: Rattus norvegicus; assay: Compound was evaluated for ability to reverse gamma-butyrolactone (GBL)-induced sunthesis of DOPA in rat corpus striatum; format: functional
In short: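 Male Long Evans rats dosed 1 h before sacrifice; GBL 750 mg/kg ip plus NSD 1015 100 mg/kg ip given 30 min before sacrifice. Striatal DOPA measured by HPLC with electrochemical detection. ED50 read graphically as the dose giving 50% reversal of the GBL-induced rise in DOPA accumulation; 0% = GBL + NSD 1015, 100% = vehicle + NSD 1015.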

Rattus norvegicus [11] = assay: Stereotypy in rats (intraperitoneal); format: functional; conditions: ip
In short: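 A trained observer rated rats for repetitive sniffing, licking and gnawing, 30 s per rat; a behaviour counted only if continuously present for at least 15 s. Rats observed 1 h after the test compound, then given the D1 agonist SKF 38393 and observed for another hour.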

[12] = Inhibition of sidman avoidance in squirrel monkey after peroral administration; format: functional; conditions: po
In short: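 Squirrel monkeys dosed orally; conditioned (Sidman) avoidance recorded for 6 h. Effect expressed as percent avoidance responding relative to control performance over the 4 h of peak effect; ED50 in mg/kg po.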

[13] = Decrease in squirrel monkey striatal dopamine overflow measured via in vivo microdialysis after administering a dose of 3 mg/kg intraperitoneally; format: functional; set-up: scale not given: the % may be the effect or the level left; conditions: route intraperitoneal
Rattus norvegicus [14] = assay: Inhibition of spontaneous locomotor activity after intraperitoneal injection into rat at 3 mg/kg; format: functional; conditions: ip
Rattus norvegicus [15] = assay: Inhibition of spontaneous locomotor activity after intraperitoneal injection into rat at 30 mg/kg; format: functional; conditions: ip
Rattus norvegicus [16] = assay: Percent reversal of DOPA synthesis in the striatum of gamma-butyrolactone-treated rats at 10 mg/kg by intraperitoneal route; Increase; format: functional, organism-based; set-up: dose 10 mg/kg
In short: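 Male Long Evans rats given compound ip 1 h before sacrifice; GBL (750 mg/kg ip) plus NSD 1015 (100 mg/kg ip) 30 min before sacrifice. Striatal DOPA measured by HPLC with electrochemical detection. Result given as percent reversal between the GBL + NSD 1015 control (0%) and the vehicle + NSD 1015 control (100%); n = 4–5 animals.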

T1 sequence (P61169 whole entry): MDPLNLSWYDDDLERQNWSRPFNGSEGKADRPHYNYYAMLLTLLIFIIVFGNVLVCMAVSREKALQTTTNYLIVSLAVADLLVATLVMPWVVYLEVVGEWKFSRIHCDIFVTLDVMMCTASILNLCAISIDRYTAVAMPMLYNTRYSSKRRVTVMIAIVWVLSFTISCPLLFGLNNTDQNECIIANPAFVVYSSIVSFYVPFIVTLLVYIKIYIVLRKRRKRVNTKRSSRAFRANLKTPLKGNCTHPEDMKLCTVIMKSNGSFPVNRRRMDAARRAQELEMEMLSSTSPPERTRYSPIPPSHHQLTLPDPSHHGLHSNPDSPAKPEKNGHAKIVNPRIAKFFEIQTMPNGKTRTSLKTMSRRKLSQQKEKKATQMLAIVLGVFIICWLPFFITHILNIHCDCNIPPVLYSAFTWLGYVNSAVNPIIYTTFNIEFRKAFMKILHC
Sequence of D(3) dopamine receptor (P35462 whole entry): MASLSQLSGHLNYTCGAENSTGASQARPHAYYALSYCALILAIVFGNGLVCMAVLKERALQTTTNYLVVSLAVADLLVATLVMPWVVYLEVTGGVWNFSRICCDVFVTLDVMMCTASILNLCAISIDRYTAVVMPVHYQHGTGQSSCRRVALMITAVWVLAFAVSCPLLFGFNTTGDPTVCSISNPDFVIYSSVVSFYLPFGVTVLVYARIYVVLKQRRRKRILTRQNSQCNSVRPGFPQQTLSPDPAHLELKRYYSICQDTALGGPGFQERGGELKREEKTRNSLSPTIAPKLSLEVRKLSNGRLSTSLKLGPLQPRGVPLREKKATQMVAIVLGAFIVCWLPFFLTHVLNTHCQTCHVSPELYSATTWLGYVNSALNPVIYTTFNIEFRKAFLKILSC

Row | SMILES | pKi (D(2) dopamine receptor [4]) | ED50 (Mus musculus [1]) | ED50 (Rattus norvegicus [2]) | Reversal (Rattus norvegicus [3]) | further results
1 | C1=C(c2ccccc2)CC[C@H](CCN2CCN(c3ccccn3)CC2)C1 | 6.39 | – | – | – | –
2 | C1=C(c2c[nH]c3ccccc23)CCC(CCN2CCN(c3ccccn3)CC2)C1 (centres undefined) | 6.57 | – | – | – | –
3 | Oc1ccc2[nH]cc(CCCCN3CC=C(c4ccccc4)CC3)c2c1 [ROXINDOLE] | 7.85 | 0.25 mg/kg | 47.6 mg/kg | 70% | –
4 | c1ccc(N2CCN(CC[C@H]3CC[C@H](c4c[nH]c5ccccc54)CC3)CC2)nc1 | 7.30 | 1.4 mg/kg | 4.8 mg/kg | 44% | pKi (D(2) dopamine receptor [6]): 8.59; pKi (D(4) dopamine receptor): 7.14; pKi (D(3) dopamine receptor): 7.54; ED50 (Mus musculus [7]): > 30 mg/kg; Activity (Rattus norvegicus [8]): 100%; Activity (Rattus norvegicus [9]): 33%; ED50 (Rattus norvegicus [10]): 6.6 mg/kg; ED50 (Rattus norvegicus [11]): > 24 mg/kg; ED50 [12]: 1 mg/kg; Activity [13]: 38%
5 | C1=C(c2ccccc2)CCN(CC[C@H]2CC[C@@H](c3c[nH]c4ccccc43)CC2)C1 | 7.55 | 10.5 mg/kg | – | 5% | –
6 | c1cnc(N2CCN(CC[C@H]3CC[C@H](c4c[nH]c5ccccc54)CC3)CC2)nc1 | 6.79 | 3.3 mg/kg | 18.6 mg/kg | 34% | –
7 | Cn1cc([C@H]2CC[C@H](CCN3CCN(c4ccccn4)CC3)CC2)c2ccccc21 | 7.08 | > 30 mg/kg | – | – | –
8 | C1=C(c2ccccc2)CCN(CC[C@H]2CC[C@H](c3c[nH]c4ccccc43)CC2)C1 | 8.06 | 7.2 mg/kg | > 30 mg/kg | – | Reversal (Rattus norvegicus [16]): inactive
9 | c1ccc(N2CCN([C@H]3CC[C@H](c4c[nH]c5ccccc54)CC3)CC2)nc1 | 6.34 | 1.2 mg/kg | 13.7 mg/kg | 38% | –
10 | c1ccc(N2CCN(CC[C@H]3CC[C@H](c4c[nH]c5ccccc54)CC3)CC2)cc1 | 6.91 | 13.9 mg/kg | – | – | Reversal (Rattus norvegicus [16]): inactive
11 | c1ccc(N2CCN([C@H]3CC[C@@H](c4c[nH]c5ccccc54)CC3)CC2)nc1 | – | > 30 mg/kg | – | – | –
12 | Fc1ccc(N2CCN(CC[C@H]3CC[C@H](c4c[nH]c5ccccc54)CC3)CC2)cc1 | 6.19 | > 30 mg/kg | – | – | –
13 | C1=C(c2cccs2)CCN(CC[C@H]2CC[C@H](c3c[nH]c4ccccc43)CC2)C1 | 6.20 | 11.6 mg/kg | – | – | –

Second part, led by results:

Row | pKi (D(2) dopamine receptor [4]) | SMILES | ED50 (Mus musculus [1]) | ED50 (Rattus norvegicus [2]) | Reversal (Rattus norvegicus [3]) | further results
14 | 8.07 | Oc1ccc2[nH]cc([C@H]3CC[C@H](CCN4CCN(c5ccccn5)CC4)CC3)c2c1 | 0.6 mg/kg | > 30 mg/kg | 25% | –
15 | 6.96 | Fc1ccc2[nH]cc([C@H]3CC[C@H](CCN4CCN(c5ccccn5)CC4)CC3)c2c1 | 9 mg/kg | – | 100% | ED50 (Rattus norvegicus [5]): Stimulant
16 | 7.54 | COc1ccc2[nH]cc([C@H]3CC[C@H](CCN4CCN(c5ccccn5)CC4)CC3)c2c1 | 2.2 mg/kg | > 30 mg/kg | 88% | –
17 | 6.91 | c1ccc(N2CCN(C[C@H]3CC[C@@H](c4c[nH]c5ccccc54)CC3)CC2)nc1 | 1.2 mg/kg | – | – | inhibition in vivo at 3 mg/kg (Rattus norvegicus [14]): 57%; inhibition in vivo at 30 mg/kg (Rattus norvegicus [15]): 1.8%
18 | 6.86 | c1ccc(N2CCN(CC[C@H]3CC[C@@H](c4c[nH]c5ccccc54)CC3)CC2)nc1 | 4.7 mg/kg | 12.2 mg/kg | 60% | –
19 | 7.07 | c1ccc(N2CCN(C[C@H]3CC[C@H](c4c[nH]c5ccccc54)CC3)CC2)nc1 | 2.3 mg/kg | 8.8 mg/kg | 81% | –

Source: ChEMBL document CHEMBL1130352, “3-[[(4-Aryl-1-piperazinyl)alkyl]cyclohexyl]-1H-indoles as dopamine D2 partial agonists and autoreceptor agonists” (J Med Chem, 1997)
